# Assay results gathered from unrelated publications.
# Lines come from different studies, so protocols differ.
# Target: Tyrosine-protein kinase Fer (FER, Homo sapiens, UniProt P16591)
SMILES,read-out,mode,method,concentration,endpoint,value
CC(C)(C)c1nc2c(s1)c1nc(N)ncc1c1ccc(NS(=O)(=O)c3c(F)cccc3F)c(F)c12,enzyme activity,inhibitor,radiometric,1 µM,remaining activity,111%
c1nc2c(Nc3ccc4c(c3)OCCO4)nc(Nc3ccc4c(c3)OCCO4)nc2[nH]1,enzyme activity,inhibitor,,10 µM,activity vs control,5.7%
COc1cc2ncnc(Nc3ccc(Oc4ccccc4)cc3C)c2cc1OC,enzyme activity,inhibitor,,1 µM,inhibition,54%
Cc1ccc(NC(=O)c2ccc(C)c(C(F)(F)F)c2)cc1C#Cc1nn(C2CCC(O)CC2)c2ncnc(N)c12 (stereo not shown),cell-free assay,,,10 µM,remaining signal,67%
O=C1NC(c2ccccn2)Sc2ccccc21 (stereo not shown),cell-free assay,,competition with immobilised ligand,1 µM,remaining binding,84%
O=C(Nc1cnn(-c2csc(C(=O)NC3COC3)c2)c1)Nc1c(F)cccc1Cl,enzyme activity,inhibitor,,5 µM,remaining activity,89.8%
N#CCCc1ccc2c(c1)-c1[nH]c3ccc([N+](=O)[O-])cc3c1CC(=O)N2,cell-free assay,,,0.5 µM,remaining signal,72.7%
CC(=O)N1CCC(c2ccc(C(=O)NC3=NCCN3)cc2C(F)(F)F)CC1,cell-free assay,,competition with immobilised ligand,1 µM,remaining binding,93%
CNC(=O)c1cc2c(Oc3ccc(NC(=O)C4(C(=O)Nc5ccc(F)cc5)CC4)cc3)ccnc2cc1OC,enzyme activity,inhibitor,radiometric,1 µM,inhibition,74%
CN1CC(Oc2cnc(C#N)cc2-c2ccn3nc(NC(=O)C4CC4)cc3c2)C1,enzyme activity,inhibitor,,1 µM,inhibition,1%
Cc1ccc(C(=O)Nc2ccc(CN3CCN(C)CC3)c(C(F)(F)F)c2)cc1C#Cc1cnc2cccnn12,enzyme activity,,,23.5 nM,remaining activity,94%
CO[C@@H](C)c1c(Nc2ccc([C@H](N(C)C(=O)C3CCS(=O)(=O)CC3)C(F)(F)F)cc2)cnc2cc(Cl)nn12,cell-free assay,,competition with immobilised ligand,1 µM,remaining binding,88%
Cc1ccc(Nc2nccc(N(C)c3ccc4c(C)n(C)nc4c3)n2)cc1S(N)(=O)=O,enzyme activity,inhibitor,,0.3 µM,inhibition,-24%
C=CC(=O)Nc1cc(Nc2nccc(Nc3cc(Cl)c(F)cc3C(C)(C)O)n2)c(OC)cc1N1CC[C@@H](N(C)C)C1,enzyme activity,inhibitor,,1 µM,inhibition,8%
COc1ccc2c(c1)O[C@@H](c1ccc(OC)c(OC)c1)C[C@H]2NC(=O)C1(c2ccc3c(c2)OC(F)(F)O3)CC1,cell-free assay,,competition with immobilised ligand,1 µM,remaining binding,100%
O=C(O)c1ccc2c3c1cccc3c(=O)n1c3ccccc3nc21,enzyme activity,inhibitor,,0.5 µM,remaining activity,96.5%
CCCS(=O)(=O)Nc1ccc(F)c(C(=O)c2c[nH]c3ncc(-c4ccc(Cl)cc4)cc23)c1F,enzyme activity,inhibitor,,1 µM,inhibition,< 10%
COc1cc2nccc(Oc3ccc(NC(=S)NC(=O)c4ccccc4C)cc3)c2cc1OC,enzyme activity,inhibitor,,0.5 µM,remaining activity,58.2%
CC1=C(C#N)C(c2ccc3c(c2)c(NC(=O)c2ccccc2C)nn3C)C(C#N)=C(C)N1,cell-free assay,,competition with immobilised ligand,1 µM,remaining binding,88%
CNc1cccc2cc(C(=O)Nc3ccc(C(=O)O)cc3)c(=O)[nH]c12,enzyme activity,inhibitor,,10 µM,inhibition,1.6%
Nc1cnc(N2CCc3cc(S(=O)(=O)Nc4c(F)cc(Cl)cc4F)cc(N4CCCC4=O)c32)nc1,cell-free assay,,competition with immobilised ligand,1 µM,remaining binding,100%
CNC(=O)c1cc(Oc2ccc(NC(=O)Nc3ccc(Cl)c(C(F)(F)F)c3)cc2)ccn1,enzyme activity,inhibitor,,10 µM,inhibition,-30%
COc1cc2ncnc(Nc3ccc(F)c(Cl)c3)c2cc1OCCCN1CCOCC1,cell-free assay,,,0.5 µM,remaining signal,94.1%
CCN(CC)CCNC(=O)c1c(C)[nH]c(/C=C2\C(=O)Nc3ccc(F)cc32)c1C,enzyme activity,inhibitor,,10 µM,inhibition,55%
O=c1c2ccccc2[nH]c(=S)n1CCN1CCC(=C(c2ccc(F)cc2)c2ccc(F)cc2)CC1,enzyme activity,inhibitor,,0.5 µM,remaining activity,95.2%
CCCOc1ccc(OC)c(F)c1C(=O)c1ccc(C(=O)N[C@@H]2CNC[C@H]2NC(=O)c2ccc3[nH]ncc3c2)cc1,enzyme activity,inhibitor,,10 µM,remaining activity,105%
CCOCCn1cc(C(=O)Nc2ccc(-n3nc(-c4cccnc4)cc3C(F)(F)F)cn2)ccc1=O,cell-free assay,,competition with immobilised ligand,1 µM,remaining binding,100%
O=c1cc(-c2cccc3c2Sc2ccccc2S3)oc(N2CCOCC2)c1,enzyme activity,inhibitor,,0.5 µM,remaining activity,103%
C[C@@H](c1cccc(C#N)c1)n1cc(Cl)cc(C(N)=O)c1=N,cell-free assay,,competition with immobilised ligand,1 µM,remaining binding,100%
COc1cc2c(N3CCN(C(=O)Nc4ccc(OC(C)C)cc4)CC3)ncnc2cc1OCCCN1CCCCC1,cell-free assay,,,0.5 µM,remaining signal,104%
Cc1cc(NC(=O)c2cccc3cc(-c4cccc5[nH]nc(N)c45)ccc23)ccc1F,enzyme activity,inhibitor,,0.1 µM,activity vs control,106%
